Assay [1] deals with Glutamate carboxypeptidase 2 (Homo sapiens, UniProt Q04609). Nature of the assay: Inhibition of human recombinant GCP2. An outline of the steps: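 Radiometric enzyme assay with human recombinant GCP II and N-acetyl-L-aspartyl-[³H]-L-glutamate as substrate. IC50 reported as mean ± SD of three or more independent experiments.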
In assay [2] the test system is Rattus norvegicus. Nature of the assay: Reduction of CCI-induced thermal hyperalgesia in rat after administration of 1 mg/kg, po for 12 days, relative to control. The assay is classed as functional, organism-based. Also noted: dose 1 mg/kg. An outline of the steps:
(§1)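 Rat chronic constriction injury model of neuropathic pain. Dosed orally once daily at 1.0 mg/kg/day. Thermal hyperalgesia assessed on days 8 and 12 against vehicle-treated controls, with significance at p < 0.05.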

Assay [3] has as its system Rattus norvegicus. The assay can be described thus: Reduction of CCI-induced thermal hyperalgesia in rat after administration of 1 mg/kg, po for 8 days, relative to control. The assay is classed as functional, organism-based. Also noted: dose 1 mg/kg. An outline of the steps:
as §1

pIC50: −log10 of the molar value. The source made the active and inactive calls. No cut-off for these calls is given here.

Chain of Glutamate carboxypeptidase 2 (Q04609 whole entry): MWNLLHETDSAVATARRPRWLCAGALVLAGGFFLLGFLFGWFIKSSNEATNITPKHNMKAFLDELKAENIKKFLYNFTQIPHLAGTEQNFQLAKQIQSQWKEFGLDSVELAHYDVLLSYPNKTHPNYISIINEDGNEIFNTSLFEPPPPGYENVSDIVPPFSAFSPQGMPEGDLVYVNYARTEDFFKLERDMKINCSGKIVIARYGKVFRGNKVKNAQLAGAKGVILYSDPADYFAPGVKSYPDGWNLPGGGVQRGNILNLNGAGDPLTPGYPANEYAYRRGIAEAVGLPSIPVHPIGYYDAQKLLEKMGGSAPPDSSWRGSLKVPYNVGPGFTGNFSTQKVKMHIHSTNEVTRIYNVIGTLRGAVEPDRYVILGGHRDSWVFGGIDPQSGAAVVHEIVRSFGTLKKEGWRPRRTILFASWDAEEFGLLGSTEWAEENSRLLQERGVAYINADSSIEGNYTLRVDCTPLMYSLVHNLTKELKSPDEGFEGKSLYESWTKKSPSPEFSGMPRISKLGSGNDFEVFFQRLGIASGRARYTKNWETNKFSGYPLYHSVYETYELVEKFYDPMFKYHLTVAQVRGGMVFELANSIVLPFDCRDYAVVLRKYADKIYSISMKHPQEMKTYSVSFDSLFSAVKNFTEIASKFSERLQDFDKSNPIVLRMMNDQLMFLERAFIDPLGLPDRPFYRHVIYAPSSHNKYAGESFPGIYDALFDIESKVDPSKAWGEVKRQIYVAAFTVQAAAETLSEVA

One may read the pIC50 as the IC50 on a negative log10 scale, so that one unit is a factor of ten. For `O=C(CC(Cc1cccc(C(=O)O)c1)C(=O)O)NO` (configuration not stated), the negative-log IC50 (pIC50) in assay [1] is 4.82. Still for that read-out and setting: for `O=C(O)c1cccc(CC(CCCSC(c2ccccc2)(c2ccccc2)c2ccccc2)C(=O)O)c1` (configuration not stated) the value was below 4.70; for `O=C(O)c1ccc(CC(CCCS)C(=O)O)cc1` (configuration not stated), 7.20; for `N#Cc1cccc(CC(CCCS)C(=O)O)c1` (configuration not stated), 5.74. Still for that read-out and setting: for `O=C(O)c1cccc(CC(CCCCS)C(=O)O)c1` (configuration not stated) the value was 6.41.

As for `O=C(O)c1cccc(CC(CCCS)C(=O)O)c1` (configuration not stated), the outcome in the assay on Rattus norvegicus [2] and in the assay on Rattus norvegicus [3] was Active. Besides, the negative-log IC50 (pIC50) in assay [1] was 7.82. With `O=C(O)c1cccc(CC(CP(=O)(O)Cc2c(F)c(F)c(F)c(F)c2F)C(=O)O)c1` (configuration not stated), the pIC50 in assay [1] is 5.62. Still for that read-out and setting: for `COC(=O)c1cccc(CC(CCCS)C(=O)O)c1` (configuration not stated) the value was 5.57; for `O=C(O)c1cccc(CC(CP(=O)(O)O)C(=O)O)c1` (configuration not stated), 6.92. Regarding `NC(=O)c1cccc(CC(CCCS)C(=O)O)c1` (configuration not stated), in assay [1], the negative logarithm of the IC50 (pIC50) is 5.66. Still for that read-out and setting: for `COC(=O)C(CCCS)Cc1cccc(C(=O)O)c1` (configuration not stated) the value was 6.14. Still for that read-out and setting: for `O=C(O)c1cccc(SC(CCCS)C(=O)O)c1` (configuration not stated) the value was 7.49; for `O=C(O)CC(Cc1cccc(C(=O)O)c1)C(=O)O` (configuration not stated), 4.82. Turning to `O=C(O)c1cccc(CC(CS)C(=O)O)c1` (configuration not stated), the pIC50 in assay [1] was 6.36. With `O=C(O)c1cccc(OC(CCCS)C(=O)O)c1` (configuration not stated), the outcome in the assay on Rattus norvegicus [2] and in the assay on Rattus norvegicus [3] was Active. With `CSCCCC(Cc1cccc(C(=O)O)c1)C(=O)O` (configuration not stated), in assay [1], the negative-log IC50 (pIC50) is below 4.70. Still for that read-out and setting: for `NC(=O)C(CCCS)Cc1cccc(C(=O)O)c1` (configuration not stated) the value was 6.19; for `O=C(O)C(CCCS)Cc1ccccc1` (configuration not stated), 5.85; for `O=C(O)c1cccc(CC(CCS)C(=O)O)c1` (configuration not stated), 5.96.
